Screening data from PubChem.
TAAR1 antagonist = antagonists of human TAAR1; Q96RJ0; CHO RD-HGA16 TAAR1, Fluo-8 calcium fluorescence, antagonist; inhibition, % at 3 µM; 1.5% of 360,000 active; AID 624466;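 active means inhibition above a per-plate cutoff, the mean inhibition of test compounds on that plate plus 3 SD, cut at about 49% in these data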
Target sequence (Q96RJ0 whole entry, looked up): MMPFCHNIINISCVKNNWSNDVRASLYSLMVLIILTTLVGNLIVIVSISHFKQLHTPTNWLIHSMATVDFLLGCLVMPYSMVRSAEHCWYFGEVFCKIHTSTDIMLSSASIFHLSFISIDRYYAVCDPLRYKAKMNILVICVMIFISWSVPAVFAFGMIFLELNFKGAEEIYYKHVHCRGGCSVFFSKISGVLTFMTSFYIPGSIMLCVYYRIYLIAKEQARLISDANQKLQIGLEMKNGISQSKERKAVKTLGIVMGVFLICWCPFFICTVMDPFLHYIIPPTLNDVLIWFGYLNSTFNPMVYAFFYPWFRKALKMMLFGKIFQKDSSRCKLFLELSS
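Test system: CHO RD-HGA16 cells bearing hTAAR1 | Reagent: β-PEA, EC80 | Compound dosing: 3 µM, single point | Schedule: Dye loading 75 min at 37 °C, then 30 min room temperature | Signal: Calcium fluorescence with Fluo-8 | Evaluation: Percent inhibition of PEA-evoked calcium signal, max/basal emission ratio | Control set: DMSO-only wells and EC80 β-PEA-stimulated wells | Repeats: Singlicate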
TAAR1 agonist = human TAAR1 agonism; Q96RJ0; CHO RD-HGA16 TAAR1, Fluo-8 calcium fluorescence; vehicle wells 0%, saturating PEA agonist 100%; activation, % at 3 µM; 0.99% of 360,000 active; AID 624467;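 active means activation above the mean activation of all test compounds in the run plus 3 SD, cut at about 38% in these data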
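test system = CHO RD-HGA16 cells carrying human TAAR1 plus Gα16 | schedule = 17-24 h seeding, 75 min 37 °C dye, 30 min RT | compound dosing = 3 µM single concentration | control set = DMSO and PEA EC100 | replicates = n 1 | signal = Fluo-8 fluorescence, 5 s baseline then 140 s kinetic read | measure = percent activation vs PEA EC100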
CHO parental Ca = counter-screen: ATP calcium response change in parental CHO cells | inhibition, % at 5.6 µM | AID 463079 | parental CHO-K1, ATP-induced calcium, Fluo-8 fluorescence | 0.63% of 330,000 active;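 active means inhibition above that plate's mean sample inhibition plus 3 SD, cut at about 26% in these data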
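Test system: parental CHO cells; detection: calcium-sensitive Fluo-8 fluorescence; evaluation: percent inhibition of calcium signal; also added: ATP as calcium-mobilizing challenge; repeats: one well per compound; control set: ATP-challenged DMSO wells low, unchallenged DMSO wells high; compound: single nominal dose of 5.6 µM per compound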
OX1R antag-1 = antagonists of human orexin 1 receptor | O43613 | CHO/OX1R cells, Fluo-8 calcium fluorescence, orexin A | inhibition, % at 5 µM | 0.43% of 330,000 active;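 active means inhibition above its plate's threshold, mean inhibition of all tested compounds on the plate plus 3 SD, cut at about 37% in these data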
Target sequence (O43613 whole entry, looked up): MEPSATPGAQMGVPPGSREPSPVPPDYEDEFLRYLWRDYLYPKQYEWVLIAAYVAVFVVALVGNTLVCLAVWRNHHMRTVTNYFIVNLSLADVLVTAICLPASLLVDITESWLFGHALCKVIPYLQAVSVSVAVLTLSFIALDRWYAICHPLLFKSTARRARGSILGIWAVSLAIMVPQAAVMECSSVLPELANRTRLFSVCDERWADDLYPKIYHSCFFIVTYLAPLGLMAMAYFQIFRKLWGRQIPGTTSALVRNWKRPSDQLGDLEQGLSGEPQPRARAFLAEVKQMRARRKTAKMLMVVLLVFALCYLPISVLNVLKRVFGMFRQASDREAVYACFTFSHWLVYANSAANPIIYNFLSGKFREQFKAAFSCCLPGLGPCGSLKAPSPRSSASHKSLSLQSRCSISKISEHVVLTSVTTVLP
OX1R antag-2 = antagonists of human orexin 1 receptor (OX1R). O43613. OX1R-expressing cells, FRET antagonist read-out. AID 485270. inhibition, % at 6.6 µM. 1.8% of 330,000 active; in the data active means inhibition mostly above about 38%, no sharp cut-off; inactive means mostly below about 40%
OX1R Ca confirm = confirmation of human orexin 1 receptor antagonists. 38% of 1,100 active. inhibition, % at 5 µM. CHO/OX1R cells, orexin A calcium Fluo-8 fluorescence. shares compounds with OX1R antag-1; in the data active means inhibition above about 29%
CHO Ca counter = signal in parental CHO cells, OX1R antagonist counter-screen; parental CHO-K1, ATP-induced calcium, Fluo-8 fluorescence; 9.3% of 1,100 active; shares compounds with OX1R antag-1; inhibition, % at 5.6 µM;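 active means inhibition above a per-plate limit, the mean inhibition of that plate's test compounds plus 3 SD, cut at about 25% in these data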
OX1R HTRF conf = OX1R (human) antagonism, HTRF confirmed | shares compounds with OX1R antag-2 | OX1R-expressing cells, HTRF antagonist assay | inhibition, % at 6.6 µM | 49% of 1,800 active; in the data active means inhibition above about 55%;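 further: CHO cells expressing OX1R stimulated with orexin A at about EC80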
CHO-K1 HTRF = counter-screen for OX1R antagonists: effect in parental CHO-K1 cells | shares compounds with OX1R antag-2 | HTRF counterscreen | inhibition, % at 6.6 µM | 48% of 1,800 active | AID 493232; in the data active means inhibition above about 17%
TAAR1 ag conf = confirmation of human TAAR1 agonists. CHO RD-HGA16 TAAR1, Fluo-8 calcium fluorescence; scaled: DMSO 0%, maximal phenethylamine 100%. shares compounds with TAAR1 agonist. activation, % at 3 µM. 82% of 2,400 active. AID 651783;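 active means activation above a cutoff set at the run's mean compound activation plus 3 SD, cut at about 39% in these data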
Ga16 nonsel ag = nonselective agonism, TAAR1 counter-screen; shares compounds with TAAR1 agonist; CHO-Ga16 parental, Fluo-8 calcium fluorescence; normalized to maximal ATP response, DMSO zero; activation, % at 3 µM; 50% of 2,400 active; AID 651787;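 active means activation above the run cutoff, the mean activation over all tested wells plus 3 SD, cut at about 12% in these data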
TAAR1 desens = counter-screen for human TAAR1 agonists: agonists that desensitize TAAR1. shares compounds with TAAR1 agonist. CHO RD-HGA16 hTAAR1, Fluo-8 calcium, beta-PEA response inhibition. inhibition, % at 3 µM. 46% of 2,400 active. AID 651951;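 active means inhibition above the run cutoff, the mean inhibition of all test compounds plus 3 SD, cut at about 49% in these data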;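 further: beta-PEA stimulus applied at its EC80; loss of beta-PEA calcium signal after compound pretreatment read as receptor desensitization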
Ga16 antag count = nonselective Ga16 antagonist in TAAR1 agonist counter-screen; shares compounds with TAAR1 agonist; CHO-Ga16 ATP-induced calcium, Fluo-8 fluorescence; inhibition, % at 3 µM; 39% of 2,400 active;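 active means inhibition above the plate's mean compound inhibition plus 3 SD, computed per plate, cut at about 22% in these data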
Numbers stand for hits; i = inactive; nt = no result given. Only some compounds are listed: those with a hit (about 3.9% of all), similar ones and a draw of the others.

SMILES	TAAR1 antagonist	TAAR1 agonist	CHO parental Ca	OX1R antag-1	OX1R antag-2	OX1R HTRF conf	CHO-K1 HTRF	others
C=CCn1c(SCc2ccccc2C#N)nnc1-c1cc(Br)ccc1O	i	i	i	53	53	i	i	OX1R Ca confirm=i;CHO Ca counter=i
O=C(c1cccc(N2CCNC2=O)c1)N1CCCC(Nc2cccc(F)c2)C1 (stereo not given)	i	i	i	i	98	71	i	OX1R Ca confirm=68;CHO Ca counter=i
COc1cccc(CN2CCC2(C)C(=O)Nc2ccc3c(c2)OCO3)c1F (stereo not given)	i	i	nt	nt	nt	nt	nt
C=CCC[C@H](CCCCC)OC(=O)/C=C/[C@@H](O)[C@H](O)C[C@@H](O)CC=C	i	i	nt	nt	nt	nt	nt
Cc1cc(O)cc(O)c1/C=N/NC(=O)c1ccc2c(c1)OCCO2	i	i	nt	nt	nt	nt	nt
Cn1c2c(c(=O)n(C)c1=O)C(C(F)(F)F)(C(F)(F)F)N=C(CCC1CCCCC1)N2	i	i	i	i	i	nt	nt
CCOC(=O)c1ccc(NC(=S)N2CCSC2c2ccc(Cl)cc2)cc1 (stereo not given)	105	123	i	i	i	nt	nt	OX1R Ca confirm=91;CHO Ca counter=73;TAAR1 ag conf=136;Ga16 nonsel ag=94;TAAR1 desens=106;Ga16 antag count=80
O=C(Cn1cnc2cc([N+](=O)[O-])ccc2c1=O)NCCc1ccc(F)cc1	i	i	i	i	i	nt	nt
COc1ccc(OC)c(CCNC(=O)Cn2ccc3cc(S(=O)(=O)N4CCCC4)ccc32)c1	i	i	i	i	54	63	i	OX1R Ca confirm=i;CHO Ca counter=i
CCc1sc(C(=O)Nc2nc(-c3ccccn3)cs2)cc1C	nt	nt	i	i	52	i	i	OX1R Ca confirm=i;CHO Ca counter=i
Cc1ccc(/C=N/NC(=O)c2cccs2)cc1[N+](=O)[O-]	i	i	i	i	109	92	i	OX1R Ca confirm=i;CHO Ca counter=i
COc1ccc(C(=O)NNC(=O)c2ccc(F)c(S(=O)(=O)N3CCOCC3)c2)cc1	i	i	i	i	i	nt	nt
C/C(=N/NC(=O)c1ccncc1)c1cc2ccc(O)cc2oc1=O	i	90	i	i	i	nt	nt	OX1R Ca confirm=66;CHO Ca counter=54;TAAR1 ag conf=134;Ga16 nonsel ag=153;TAAR1 desens=i;Ga16 antag count=i
CCCCCc1c(-c2ccccc2)ncn1CCc1ccccc1OC	i	i	nt	nt	nt	nt	nt
COc1ccc(C(=O)Nc2ccc(Cl)c(S(=O)(=O)Nc3ccccc3OC)c2)cc1	i	i	i	i	i	nt	nt	OX1R Ca confirm=i;CHO Ca counter=i
CCc1ccc(OCCSc2nc3ccccc3n2CCC(=O)O)cc1	i	i	i	i	i	nt	nt
COC(=O)C(Sc1ccc(Cl)cc1)C1SC(=S)N(Cc2ccccc2)C1=O (stereo not given)	i	i	nt	nt	nt	nt	nt
Cc1cccc(OCCSc2nc3ccccc3n2CCC(=O)O)c1	i	i	i	i	97	83	i	OX1R Ca confirm=35;CHO Ca counter=i
COc1ccc(-c2cn(-c3ccc(C)cc3C)c(=O)[nH]2)cc1OC	i	i	i	i	i	nt	nt
CCOc1ccc(NS(=O)(=O)c2ccc(C(=O)NCc3ccncc3)cc2)cc1	i	i	i	i	i	nt	nt
CCC(=O)c1ccc(OC(=O)c2ccc(Br)o2)cc1	84	123	i	i	i	nt	nt	OX1R Ca confirm=38;CHO Ca counter=39;TAAR1 ag conf=76;Ga16 nonsel ag=71;TAAR1 desens=64;Ga16 antag count=51
Cc1ccc(CNC(=O)c2ccc([N+](=O)[O-])o2)cc1	i	i	i	i	78.3	i	33.4
O=C(O)c1[nH]c(-c2ccccc2)c2c1C(=O)N(C1CC1)C2=O	i	i	nt	nt	nt	nt	nt
Cc1ccc(C(=O)CSC2=C(C#N)C(c3ccco3)CC(=O)N2)c(C)c1 (stereo not given)	i	74	i	i	i	nt	nt	OX1R Ca confirm=39;CHO Ca counter=i;TAAR1 ag conf=48;Ga16 nonsel ag=25;TAAR1 desens=i;Ga16 antag count=24
CC(C)C[C@H](NC(=O)c1ccco1)C(=O)N1CCC[C@H]1C(=O)NCc1ccccc1	i	i	nt	nt	nt	nt	nt
SMILES	TAAR1 antagonist	TAAR1 agonist	CHO parental Ca	OX1R antag-1	OX1R antag-2	OX1R HTRF conf	CHO-K1 HTRF	others
c1ccc(Nc2nc(NCc3ccco3)c3ccccc3n2)cc1	i	56	i	i	i	nt	nt	OX1R Ca confirm=i;CHO Ca counter=i;TAAR1 ag conf=84;Ga16 nonsel ag=i;TAAR1 desens=85;Ga16 antag count=29
O=C(Nc1nnc(-c2ccccc2Cl)o1)c1nc2ccccc2s1	74	134	i	i	i	nt	nt	OX1R Ca confirm=i;CHO Ca counter=i;TAAR1 ag conf=113;Ga16 nonsel ag=81;TAAR1 desens=64;Ga16 antag count=36
CSc1nncn1/N=C/c1ccc([N+](=O)[O-])cc1	i	i	i	i	90	i	46
O=S(=O)(CCOc1ccccc1)c1nc2ccccc2[nH]1	i	i	i	i	86	i	i	OX1R Ca confirm=i;CHO Ca counter=i
Cc1ccc(-n2cnc3c(=O)[nH]cnc32)cc1[N+](=O)[O-]	i	i	nt	nt	nt	nt	nt
Nc1nc(-c2ccc3c(c2)OCCO3)cs1	i	i	i	i	i	nt	nt
COc1ccc(-c2cc3nc(-c4ccccc4)cc(N4CCC5(CC4)OCCO5)n3n2)cc1	i	i	i	67	50	68	i	OX1R Ca confirm=31;CHO Ca counter=i
CC1(C(=O)NS(=O)(=O)Cc2ccccc2C(F)(F)F)CCN1C(=O)c1ccco1 (stereo not given)	i	i	nt	nt	nt	nt	nt
CCOC(=O)c1ccc(NC(=O)c2cc3ccccc3o2)cc1	i	i	i	i	77	72	i
Cc1ccc2nc(N3CCN(C)CC3)c(C#N)cc2c1	i	i	i	i	i	nt	nt
N/C(=N\OC(=O)Nc1ccccc1)c1ncc([N+](=O)[O-])s1	i	i	i	i	127	i	79
O=[N+]([O-])c1ccc(-c2cnc(SC(c3ccccc3)c3ccccc3)[nH]2)cc1	i	i	i	i	54	68	i	OX1R Ca confirm=i;CHO Ca counter=i
O=C(COc1ccc2ccc(=O)oc2c1)Nc1cccc(S(=O)(=O)N2CCCCC2)c1	i	i	i	i	i	nt	nt	OX1R Ca confirm=i;CHO Ca counter=i
CCCCCCCC(=O)N/N=C/c1ccc([N+](=O)[O-])o1	i	i	i	i	i	nt	nt
CCN(CC)c1ccc(/C=N/NC(=O)c2c(Cl)cnn2C)c(O)c1	i	i	i	i	77	66	i
CN1OC[C@@H]2CN(CC3CCCCC3)[C@H](c3ccc(-c4ccc(C#N)cc4)cc3)C[C@@H]21	i	i	nt	nt	nt	nt	nt
Cn1c(CSc2ncccn2)nnc1SCC(=O)N1CCCc2ccccc21	i	i	i	i	i	nt	nt	OX1R Ca confirm=i;CHO Ca counter=i
CCCCNC(=O)CCC(=O)NNc1nc2ccccc2c2nc(-c3ccccc3)nn12	i	i	i	i	77	92	i	OX1R Ca confirm=33;CHO Ca counter=i
